Assay results reported in ChEMBL document CHEMBL2396604, “Synthesis and structure activity relationship of tetrahydroisoquinoline-based potentiators of GluN2C and GluN2D containing N-methyl-D-aspartate receptors” (J Med Chem, 2013).

What was measured:
[1] = target: Kappa-type opioid receptor (Homo sapiens, UniProt P41145); experiment: Inhibition of kappa opioid receptor (unknown origin) by psychoactive drug screening programme assay
[2] = target: Sodium-dependent noradrenaline transporter (Homo sapiens) (UniProt P23975); experiment: Inhibition of norepinephrine transporter (unknown origin) at 5 uM by psychoactive drug screening programme assay
Chain of Sodium-dependent noradrenaline transporter (Homo sapiens) (P23975 whole entry): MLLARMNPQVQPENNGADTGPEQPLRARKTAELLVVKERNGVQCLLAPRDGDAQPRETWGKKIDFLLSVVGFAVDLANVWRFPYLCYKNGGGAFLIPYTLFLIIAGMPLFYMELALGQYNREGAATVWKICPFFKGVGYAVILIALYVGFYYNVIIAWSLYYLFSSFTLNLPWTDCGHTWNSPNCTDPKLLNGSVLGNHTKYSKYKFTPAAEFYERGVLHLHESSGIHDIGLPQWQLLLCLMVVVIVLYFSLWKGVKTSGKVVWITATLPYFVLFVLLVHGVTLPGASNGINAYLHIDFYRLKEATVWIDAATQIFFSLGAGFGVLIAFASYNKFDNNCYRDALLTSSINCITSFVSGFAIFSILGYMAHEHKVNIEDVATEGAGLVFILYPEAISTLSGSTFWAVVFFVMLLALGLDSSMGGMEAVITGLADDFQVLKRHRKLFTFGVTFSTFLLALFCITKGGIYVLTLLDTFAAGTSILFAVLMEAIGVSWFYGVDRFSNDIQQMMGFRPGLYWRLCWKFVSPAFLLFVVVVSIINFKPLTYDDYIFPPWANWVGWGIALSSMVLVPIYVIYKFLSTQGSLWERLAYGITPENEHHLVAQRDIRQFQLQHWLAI
How it was run: (§1)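 Radioligand binding screen run by PDSP. Displacement of ligand binding was measured with test compound at 5 µM, n=4 per target.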

[3] = target: Sodium-dependent dopamine transporter (Homo sapiens) (UniProt Q01959); experiment: Inhibition of dopamine transporter (unknown origin) at 5 uM by psychoactive drug screening programme assay; how it was run: as §1
[4] = target: Sodium-dependent serotonin transporter (Homo sapiens) (UniProt P31645); experiment: Inhibition of serotonin transporter (unknown origin) at 5 uM by psychoactive drug screening programme assay
[5] = target: Sigma non-opioid intracellular receptor 1 (Homo sapiens) (UniProt Q99720); experiment: Inhibition of sigma1 receptor (unknown origin) at 5 uM by psychoactive drug screening programme assay
Homo sapiens = species on record: Homo sapiens; experiment: Inhibition of sigma2 receptor (unknown origin) at 5 uM by psychoactive drug screening programme assay
[6] = target: Muscarinic acetylcholine receptor M4 (Homo sapiens) (UniProt P08173); experiment: Inhibition of M4 receptor (unknown origin) at 5 uM by psychoactive drug screening programme assay; how it was run: as §1
Chain of Muscarinic acetylcholine receptor M4 (Homo sapiens) (P08173 whole entry): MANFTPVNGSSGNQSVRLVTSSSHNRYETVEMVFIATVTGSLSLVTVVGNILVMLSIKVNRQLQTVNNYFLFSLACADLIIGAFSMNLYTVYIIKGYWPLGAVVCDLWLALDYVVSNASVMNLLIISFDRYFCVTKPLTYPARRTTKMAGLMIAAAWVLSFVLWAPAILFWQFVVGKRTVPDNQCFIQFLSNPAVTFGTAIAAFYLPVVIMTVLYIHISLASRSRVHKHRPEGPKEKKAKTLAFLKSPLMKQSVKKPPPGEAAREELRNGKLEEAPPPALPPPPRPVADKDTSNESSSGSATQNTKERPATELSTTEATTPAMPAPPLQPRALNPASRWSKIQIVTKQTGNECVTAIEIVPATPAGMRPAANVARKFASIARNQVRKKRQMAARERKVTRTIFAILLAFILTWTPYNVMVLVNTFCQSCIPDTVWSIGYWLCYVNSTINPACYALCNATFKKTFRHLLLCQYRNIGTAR

[7] = target: Histamine H3 receptor (Homo sapiens) (UniProt Q9Y5N1); experiment: Inhibition of H3 histamine receptor (unknown origin) at 5 uM by psychoactive drug screening programme assay; how it was run: as §1
[8] = target: Mu-type opioid receptor (Homo sapiens) (UniProt P35372); experiment: Inhibition of mu opioid receptor (unknown origin) at 5 uM by psychoactive drug screening programme assay; how it was run: as §1
Chain of Mu-type opioid receptor (Homo sapiens) (P35372 whole entry): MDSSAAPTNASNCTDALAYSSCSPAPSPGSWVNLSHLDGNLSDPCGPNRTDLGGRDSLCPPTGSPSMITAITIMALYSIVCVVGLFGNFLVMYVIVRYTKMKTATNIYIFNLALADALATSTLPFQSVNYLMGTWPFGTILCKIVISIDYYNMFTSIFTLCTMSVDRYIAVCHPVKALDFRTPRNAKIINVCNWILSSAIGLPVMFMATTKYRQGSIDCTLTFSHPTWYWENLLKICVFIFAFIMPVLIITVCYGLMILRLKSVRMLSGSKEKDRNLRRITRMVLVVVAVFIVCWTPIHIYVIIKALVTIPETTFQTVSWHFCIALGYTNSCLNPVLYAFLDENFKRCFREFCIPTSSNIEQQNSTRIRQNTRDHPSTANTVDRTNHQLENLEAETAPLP

[9] = target: D(4) dopamine receptor (Homo sapiens) (UniProt P21917); experiment: Inhibition of dopamine D4 receptor (unknown origin) at 5 uM by psychoactive drug screening programme assay; how it was run: as §1
Chain of D(4) dopamine receptor (Homo sapiens) (P21917 whole entry): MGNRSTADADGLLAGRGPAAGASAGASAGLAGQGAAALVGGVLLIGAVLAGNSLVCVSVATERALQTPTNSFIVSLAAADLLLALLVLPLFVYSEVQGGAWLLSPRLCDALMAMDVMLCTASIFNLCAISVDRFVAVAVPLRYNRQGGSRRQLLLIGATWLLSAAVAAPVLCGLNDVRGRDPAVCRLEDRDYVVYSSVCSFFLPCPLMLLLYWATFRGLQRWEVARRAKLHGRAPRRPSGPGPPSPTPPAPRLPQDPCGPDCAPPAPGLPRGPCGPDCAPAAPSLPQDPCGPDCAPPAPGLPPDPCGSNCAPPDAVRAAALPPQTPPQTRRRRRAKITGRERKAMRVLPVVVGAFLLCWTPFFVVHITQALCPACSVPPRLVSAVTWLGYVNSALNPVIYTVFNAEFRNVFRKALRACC

[10] = target: D(3) dopamine receptor (Homo sapiens) (UniProt P35462); experiment: Inhibition of dopamine D3 receptor (unknown origin) at 5 uM by psychoactive drug screening programme assay; how it was run: as §1
Chain of D(3) dopamine receptor (Homo sapiens) (P35462 whole entry): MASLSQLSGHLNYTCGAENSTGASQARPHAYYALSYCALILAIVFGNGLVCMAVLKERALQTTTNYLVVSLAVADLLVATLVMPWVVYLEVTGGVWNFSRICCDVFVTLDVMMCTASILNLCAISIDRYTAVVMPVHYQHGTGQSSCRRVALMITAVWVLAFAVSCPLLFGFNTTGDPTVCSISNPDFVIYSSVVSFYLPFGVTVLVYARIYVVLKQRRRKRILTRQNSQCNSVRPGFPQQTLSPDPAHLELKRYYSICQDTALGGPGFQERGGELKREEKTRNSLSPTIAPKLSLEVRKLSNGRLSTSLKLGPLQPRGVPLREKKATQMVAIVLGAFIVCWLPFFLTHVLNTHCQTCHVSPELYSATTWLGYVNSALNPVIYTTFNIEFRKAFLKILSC

[11] = target: Beta-3 adrenergic receptor (Homo sapiens) (UniProt P13945); experiment: Inhibition of adrenergic beta3 receptor (unknown origin) at 5 uM by psychoactive drug screening programme assay; how it was run: as §1
[12] = target: Alpha-1D adrenergic receptor (Homo sapiens) (UniProt P25100); experiment: Inhibition of adrenergic alpha1D receptor (unknown origin) at 5 uM by psychoactive drug screening programme assay; how it was run: as §1
[13] = target: 5-hydroxytryptamine receptor 5A (Homo sapiens) (UniProt P47898); experiment: Inhibition of serotonin 5-HT5A receptor (unknown origin) at 5 uM by psychoactive drug screening programme assay
Chain of 5-hydroxytryptamine receptor 5A (Homo sapiens) (P47898 whole entry): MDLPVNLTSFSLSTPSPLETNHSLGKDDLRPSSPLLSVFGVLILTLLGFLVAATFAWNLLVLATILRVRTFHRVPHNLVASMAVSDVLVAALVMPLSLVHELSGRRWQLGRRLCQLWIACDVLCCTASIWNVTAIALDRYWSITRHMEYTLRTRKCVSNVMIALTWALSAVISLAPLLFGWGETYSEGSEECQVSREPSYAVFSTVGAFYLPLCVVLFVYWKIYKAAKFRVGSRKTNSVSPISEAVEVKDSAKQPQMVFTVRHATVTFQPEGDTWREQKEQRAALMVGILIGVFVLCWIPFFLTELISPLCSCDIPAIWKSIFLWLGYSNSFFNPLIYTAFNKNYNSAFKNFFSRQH

[14] = target: 5-hydroxytryptamine receptor 2C (Homo sapiens) (UniProt P28335); experiment: Inhibition of serotonin 5-HT2C receptor (unknown origin) at 5 uM by psychoactive drug screening programme assay; how it was run: as §1
Chain of 5-hydroxytryptamine receptor 2C (Homo sapiens) (P28335 whole entry): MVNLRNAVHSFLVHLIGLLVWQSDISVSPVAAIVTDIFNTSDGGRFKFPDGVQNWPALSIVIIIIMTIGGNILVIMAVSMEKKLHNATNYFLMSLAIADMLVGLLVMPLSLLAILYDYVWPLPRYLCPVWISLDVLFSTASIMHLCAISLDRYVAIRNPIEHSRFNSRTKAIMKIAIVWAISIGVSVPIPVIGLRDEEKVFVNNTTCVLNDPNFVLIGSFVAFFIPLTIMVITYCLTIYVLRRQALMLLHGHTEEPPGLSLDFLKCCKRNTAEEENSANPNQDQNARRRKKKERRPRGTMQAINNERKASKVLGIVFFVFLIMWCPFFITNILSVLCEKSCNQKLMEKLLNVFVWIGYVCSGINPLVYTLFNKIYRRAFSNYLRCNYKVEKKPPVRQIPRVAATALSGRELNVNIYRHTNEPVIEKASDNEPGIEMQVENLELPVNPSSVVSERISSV

[15] = target: 5-hydroxytryptamine receptor 2A (Homo sapiens) (UniProt P28223); experiment: Inhibition of serotonin 5-HT2A receptor (unknown origin) at 5 uM by psychoactive drug screening programme assay; how it was run: as §1
[16] = target: 5-hydroxytryptamine receptor 1D (Homo sapiens) (UniProt P28221); experiment: Inhibition of serotonin 5-HT1D receptor (unknown origin) at 5 uM by psychoactive drug screening programme assay; how it was run: as §1
[17] = target: 5-hydroxytryptamine receptor 1E (Homo sapiens) (UniProt P28566); experiment: Inhibition of serotonin 5-HT1E receptor (unknown origin) at 5 uM by psychoactive drug screening programme assay; how it was run: as §1
Chain of 5-hydroxytryptamine receptor 1E (Homo sapiens) (P28566 whole entry): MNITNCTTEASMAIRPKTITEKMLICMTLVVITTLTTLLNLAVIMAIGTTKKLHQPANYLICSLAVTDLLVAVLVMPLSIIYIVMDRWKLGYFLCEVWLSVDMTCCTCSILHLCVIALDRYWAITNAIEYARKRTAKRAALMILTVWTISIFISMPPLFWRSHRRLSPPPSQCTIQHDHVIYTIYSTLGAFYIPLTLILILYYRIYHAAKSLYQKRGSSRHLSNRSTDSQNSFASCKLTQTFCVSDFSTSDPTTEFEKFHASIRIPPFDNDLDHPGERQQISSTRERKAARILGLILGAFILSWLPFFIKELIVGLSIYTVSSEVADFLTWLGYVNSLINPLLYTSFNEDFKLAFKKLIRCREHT

[18] = target: 5-hydroxytryptamine receptor 1A (Homo sapiens) (UniProt P08908); experiment: Inhibition of serotonin 5-HT1A receptor (unknown origin) at 5 uM by psychoactive drug screening programme assay; how it was run: as §1
[19] = target: P2X purinoceptor 2 (Rattus norvegicus) (UniProt P49653); experiment: Activity at rat recombinant purinergic P2X2 receptor expressed in Xenopus oocytes assessed as effect on ATP-induced activation at 3 uM by two-electrode voltage clamp technique relative to control; assay type: cell-based; conditions: Oocyte
Chain of P2X purinoceptor 2 (Rattus norvegicus) (P49653 whole entry, the tested form may be a part): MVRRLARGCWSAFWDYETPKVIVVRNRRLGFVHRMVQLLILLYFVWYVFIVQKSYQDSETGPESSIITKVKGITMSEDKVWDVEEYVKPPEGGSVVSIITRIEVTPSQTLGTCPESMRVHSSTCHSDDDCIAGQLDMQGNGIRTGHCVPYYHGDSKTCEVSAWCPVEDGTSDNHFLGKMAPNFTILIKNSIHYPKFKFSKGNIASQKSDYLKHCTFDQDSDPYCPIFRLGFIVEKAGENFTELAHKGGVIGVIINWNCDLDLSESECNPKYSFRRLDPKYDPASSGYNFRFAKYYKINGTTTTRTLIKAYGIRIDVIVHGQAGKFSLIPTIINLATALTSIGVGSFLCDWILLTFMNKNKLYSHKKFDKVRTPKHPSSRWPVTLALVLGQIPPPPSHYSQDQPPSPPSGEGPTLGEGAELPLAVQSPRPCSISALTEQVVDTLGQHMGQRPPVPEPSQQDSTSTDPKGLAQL
How it was run: (§2)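 Two-electrode voltage clamp of Xenopus oocytes injected with 1–5 ng cRNA and kept in Barth's solution at 15°C for 2–5 days. Oocytes were perfused with 90 mM NaCl, 1.0 KCl, 0.5 BaCl2, 0.005 EDTA, 10 HEPES, pH 7.4, 23°C, and held at -40 mV. Compound was co-applied at 3 µM with agonist from 20 mM DMSO stocks, final DMSO 0.05–0.5%.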

Oocyte = experiment: Activity at mouse recombinant alpha1beta1gammadelta nAChR expressed in Xenopus oocytes assessed as effect on acetylcholine-induced activation at 3 uM by two-electrode voltage clamp technique relative to control; assay type: cell-based; how it was run: as §2
[20] = target: Glycine receptor subunit alpha-1 (Rattus norvegicus) (UniProt P07727); experiment: Activity at rat recombinant glycine alpha1 receptor expressed in Xenopus oocytes assessed as effect on glycine-induced activation at 3 uM by two-electrode voltage clamp technique relative to control; assay type: cell-based; conditions: Oocyte; how it was run: as §2
Chain of Glycine receptor subunit alpha-1 (Rattus norvegicus) (P07727 whole entry): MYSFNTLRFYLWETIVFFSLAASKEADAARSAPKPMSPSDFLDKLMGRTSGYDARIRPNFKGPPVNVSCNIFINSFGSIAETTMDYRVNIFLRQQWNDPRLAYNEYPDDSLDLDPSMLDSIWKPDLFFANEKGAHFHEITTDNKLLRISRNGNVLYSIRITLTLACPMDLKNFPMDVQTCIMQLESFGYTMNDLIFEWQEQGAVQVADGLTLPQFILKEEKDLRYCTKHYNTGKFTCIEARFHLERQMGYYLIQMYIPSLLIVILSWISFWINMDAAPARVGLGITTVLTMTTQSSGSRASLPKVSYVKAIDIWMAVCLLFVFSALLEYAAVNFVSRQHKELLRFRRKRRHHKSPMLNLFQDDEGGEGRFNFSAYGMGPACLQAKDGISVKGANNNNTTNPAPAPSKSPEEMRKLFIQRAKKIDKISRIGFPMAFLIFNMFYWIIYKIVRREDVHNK

[21] = target: Ionotropic glutamate receptor kainate 2/5 (Rattus norvegicus) (UniProt P42260+Q63273); experiment: Activity at rat recombinant GluK2/GluK5 receptor expressed in Xenopus oocytes assessed as effect on glutamate-induced response at 3 uM by two-electrode voltage clamp technique relative to control; assay type: cell-based; conditions: Oocyte; how it was run: as §2
[22] = target: 5-hydroxytryptamine receptor 3A (Rattus norvegicus) (UniProt P35563); experiment: Activity at rat recombinant serotonin 5-HT3A receptor expressed in Xenopus oocytes assessed as effect on serotonin-induced activation at 3 uM by two-electrode voltage clamp technique relative to control; assay type: cell-based; conditions: Oocyte; how it was run: as §2
[23] = target: Ionotropic glutamate receptor NMDA 1/2D (Rattus norvegicus) (UniProt P35439+Q62645); experiment: Activity at rat recombinant GluN1/GluN2D receptor expressed in Xenopus oocytes assessesed as effect of glycine/glutamate-induced response at 3 uM by two-electrode voltage clamp technique relative to control; assay type: cell-based; conditions: Oocyte; how it was run: as §2
[24] = target: Glutamate NMDA receptor; Grin1/Grin2c (Rattus norvegicus) (UniProt P35439+Q00961); experiment: Activity at rat recombinant GluN1/GluN2C receptor expressed in Xenopus oocytes assessesed as effect of glycine/glutamate-induced response at 3 uM by two-electrode voltage clamp technique relative to control; assay type: cell-based; conditions: Oocyte; how it was run: as §2
[25] = target: Glutamate NMDA receptor; Grin1/Grin2b (Rattus norvegicus) (UniProt P35439+Q00960); experiment: Activity at rat recombinant GluN1/GluN2B receptor expressed in Xenopus oocytes assessed as effect of glycine/glutamate-induced response at 3 uM by two-electrode voltage clamp technique relative to control; assay type: cell-based; conditions: Oocyte; how it was run: as §2
[26] = target: Glutamate NMDA receptor; Grin1/Grin2a (Rattus norvegicus) (UniProt P35439+Q00959); experiment: Activity at rat recombinant GluN1/GluN2A receptor expressed in Xenopus oocytes assessesed as effect of glycine/glutamate-induced response at 3 uM by two-electrode voltage clamp technique relative to control; assay type: cell-based; conditions: Oocyte; how it was run: as §2
[27] = target: Ionotropic glutamate receptor NMDA 1/2D (Rattus norvegicus, UniProt P35439+Q62645); experiment: Activity at rat recombinant GluN1/GluN2D receptor assessed as potentiation of glycine/glutamate-induced activation by two-electrode voltage clamp technique; assay type: protein-complex assay
[28] = target: Neuronal acetylcholine receptor; alpha4/beta2 (Homo sapiens) (UniProt P17787+P43681); experiment: Activity at human recombinant alpha4beta2 nAChR expressed in Xenopus oocytes assessed as effect on acetylcholine-induced activation at 3 uM by two-electrode voltage clamp technique relative to control; assay type: cell-based; conditions: Oocyte; how it was run: as §2

Chain of Kappa-type opioid receptor (P41145 whole entry): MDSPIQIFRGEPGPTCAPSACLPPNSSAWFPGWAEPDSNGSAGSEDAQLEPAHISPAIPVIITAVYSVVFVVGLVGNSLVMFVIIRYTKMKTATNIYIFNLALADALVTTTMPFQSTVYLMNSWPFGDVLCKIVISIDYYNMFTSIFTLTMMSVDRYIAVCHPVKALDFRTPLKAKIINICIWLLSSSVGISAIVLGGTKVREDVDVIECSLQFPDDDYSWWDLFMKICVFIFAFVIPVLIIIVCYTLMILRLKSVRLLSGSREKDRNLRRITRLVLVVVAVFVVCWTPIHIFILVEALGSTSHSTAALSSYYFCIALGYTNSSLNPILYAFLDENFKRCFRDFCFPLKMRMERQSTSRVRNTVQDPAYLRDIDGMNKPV

**Q.** With `COc1ccc(OCC2c3ccc(OCc4ccccc4)cc3CCN2C(=O)c2cccc(Br)c2)cc1` (stereo not given) as the compound, how does the Ki [1] read?
**A.** Its Ki is over 5 µM.

**Q.** What about the inhibition [2] of the same compound?
**A.** The inhibition was under 50%.

**Q.** And the inhibition [3]?
**A.** Its inhibition is under 50%.

**Q.** And the inhibition [4]?
**A.** The inhibition was under 50%.

**Q.** And the inhibition [5]?
**A.** Its inhibition is under 50%.

**Q.** And the inhibition (Homo sapiens)?
**A.** The inhibition was under 50%.

**Q.** What about the inhibition [6] of the same compound?
**A.** Its inhibition is under 50%.

**Q.** And the inhibition [7]?
**A.** The inhibition was under 50%.

**Q.** What about the inhibition [8] of the same compound?
**A.** Its inhibition is under 50%.

**Q.** What about the inhibition [9] of the same compound?
**A.** The inhibition was under 50%.

**Q.** What about the inhibition [10] of the same compound?
**A.** Its inhibition is under 50%.

**Q.** And the inhibition [11]?
**A.** Its inhibition is under 50%.

**Q.** What about the inhibition [12] of the same compound?
**A.** Its inhibition is under 50%.

**Q.** What about the inhibition [13] of the same compound?
**A.** Its inhibition is under 50%.

**Q.** And the inhibition [14]?
**A.** The inhibition was under 50%.

**Q.** And the inhibition [15]?
**A.** Its inhibition is under 50%.

**Q.** What about the inhibition [16] of the same compound?
**A.** The inhibition was under 50%.

**Q.** What about the inhibition [17] of the same compound?
**A.** The inhibition was under 50%.

**Q.** What about the inhibition [18] of the same compound?
**A.** Its inhibition is under 50%.

**Q.** What about the Activity [19] of the same compound?
**A.** Its Activity is 94%.

**Q.** And the Activity (Oocyte)?
**A.** The Activity was 105%.

**Q.** And the Activity [20]?
**A.** Its Activity is 91%.

**Q.** And the Activity [21]?
**A.** Its Activity is 103%.

**Q.** And the Activity [22]?
**A.** Its Activity is 93%.

**Q.** What about the Activity [23] of the same compound?
**A.** The Activity was 213%.

**Q.** And the Activity [24]?
**A.** Its Activity is 247%.

**Q.** What about the Activity [25] of the same compound?
**A.** The Activity was 102%.

**Q.** And the Activity [26]?
**A.** Its Activity is 105%.

**Q.** And the EC50 [27]?
**A.** The EC50 was 300 nM.

**Q.** And the Activity [28]?
**A.** The Activity was 91%.
